The results in this text go back to ChEMBL document CHEMBL1158468, “Synthesis, structure-activity relationships, and in vivo evaluation of N3-phenylpyrazinones as novel corticotropin-releasing factor-1 (CRF1) receptor antagonists” (J Med Chem, 2009).

The structures appear in SMILES notation. Bounds are passed on as bounds.

One test deals with T1, Corticotropin-releasing factor receptor 1 (Rattus norvegicus, UniProt P35353).
T1 sequence (P35353 whole entry): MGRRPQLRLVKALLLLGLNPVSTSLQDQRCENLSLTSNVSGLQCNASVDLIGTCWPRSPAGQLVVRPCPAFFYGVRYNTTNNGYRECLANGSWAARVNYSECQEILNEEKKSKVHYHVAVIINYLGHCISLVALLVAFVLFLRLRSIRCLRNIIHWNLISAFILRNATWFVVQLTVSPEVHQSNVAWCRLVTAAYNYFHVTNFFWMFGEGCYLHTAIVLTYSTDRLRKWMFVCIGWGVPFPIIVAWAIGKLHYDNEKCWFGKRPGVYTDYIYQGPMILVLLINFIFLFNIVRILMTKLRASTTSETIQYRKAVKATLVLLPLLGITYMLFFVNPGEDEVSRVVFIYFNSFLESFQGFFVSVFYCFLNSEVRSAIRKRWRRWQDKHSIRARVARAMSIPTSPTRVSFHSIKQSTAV
Briefly: Displacement of [125I]Tyr-ovine-CRF from CRF1 receptor in rat frontal cortex homogenate by gamma counting. The class given is tissue-based. An outline of the steps:
(§1)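 Washed homogenates of frozen rat frontal cortex (CRF1, 25 μg/well) or porcine choroid plexus (CRF2, 10 μg/well) in 50 mM Hepes pH 7.0, 10 mM MgCl2, 2 mM EGTA, protease inhibitors, 0.005% Triton X-100. Ligand 150 pM 125I-ovine-CRF (CRF1) or 100 pM 125I-sauvagine (CRF2). Incubation 2 h at 21 °C, then filtration and gamma counting. Nonspecific binding: 1 μM CRF1 reference antagonist or 1 μM α-helical CRF(9-41). IC50 from 5- or 10-point curves by nonlinear regression.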
By IC50 is commonly meant the concentration at which inhibition is half-maximal. High values mean weaker potency in that assay, low ones greater potency in that assay. Consider `CCCC(CCC)n1cc(Cl)nc(Nc2cc(C)c(OC)cc2C)c1=O`, for which the half-maximal inhibitory concentration (IC50) amounted to 0.62 nM. This lies in the sub-nanomolar range.

As for `CCC(C1CC1)n1cc(Cl)nc(Nc2c(Cl)cc(C#N)cc2Cl)c1=O` (single isomer, unassigned), the half-maximal inhibitory concentration (IC50) worked out at 2.8 nM.

In the case of `CCC(CC)Cn1cc(Cl)nc(Nc2c(C)cc(C)cc2C)c1=O`, the concentration for half-maximal inhibition (IC50) came to 39 nM. Against the preceding compound, the IC50 is about 14-fold higher. Still for that read-out and setting: the value for `CC[C@H](C1CC1)n1cc(Cl)nc(Nc2ccc(C)cc2C)c1=O` was 6.6 nM; that for `COc1cc(C)c(Nc2nc(Cl)cn([C@@H](CO)C3CC3)c2=O)cc1C` was 10 nM; that for `COC[C@@H](C1CC1)n1cc(Cl)nc(Nc2cc(C)c(OCc3ccccc3)cc2C)c1=O` was 910 nM. In the case of `CC[C@H](C1CC1)n1cc(Cl)nc(Nc2c(C)cc(OC)cc2C)c1=O`, the IC50 amounted to 0.52 nM.

Take `CC[C@H](C1CC1)n1cc(Cl)nc(Nc2cc(C)c(OC)cc2C)c1=O`: the IC50 worked out at 0.27 nM. Same read-out and setting: the value for `COc1ccc(Nc2nc(C#N)cn([C@H](C)C3CC3)c2=O)c(C(F)(F)F)n1` was 6.7 nM; that for `CC[C@H](C1CC1)n1cc(Cl)nc(N(CC)c2c(C)cc(C)cc2C)c1=O` was 4.6 nM; that for `CC[C@H](C1CC1)n1cc(Cl)nc(Nc2c(C)cc(Cl)cc2Cl)c1=O` was 0.53 nM. Regarding `COC[C@@H](C)n1cc(Cl)nc(Nc2c(C)cc(C)cc2C)c1=O`, the IC50 turned out to be 12 nM. `CCc1cn([C@H](C)C2CC2)c(=O)c(Nc2ccc(OC)nc2C(F)(F)F)n1` registered a half-inhibitory concentration (IC50) of 180 nM. The compound `COc1cc(Br)c2c(c1)OCCN2c1nc(Cl)cn([C@H](C)C2CC2)c1=O` gave an IC50 of 19 nM. Regarding `COc1ccc(Nc2nc(Br)cn([C@H](C)C3CC3)c2=O)c(C(F)(F)F)n1`, the IC50 was found to be 1.2 nM. In turn, `COc1ccc(Nc2nc(Cl)cn([C@H](C)C3CC3)c2=O)c(C(F)(F)F)n1` showed an IC50 of 1.8 nM. The same measure, in the same setting: the value for `CCC(CC)n1cc(Cl)nc(Nc2c(C)cc(C)cc2C)c1=O` was 2.9 nM. The same measure, in the same setting: the value for `CCC(CC)Cn1cc(Cl)nc(Nc2cc(C)c(OC)cc2C)c1=O` was 76 nM. `COc1cc(Cl)c(Nc2nc(Cl)cn([C@H](C)C3CC3)c2=O)c(Cl)c1` had an IC50 of 1.1 nM. This IC50 lies about 69-fold lower than the previous one. On to `COC[C@@H](C1CC1)n1cc(Cl)nc(Nc2c(C)cc(C)cc2C)c1=O`, for which the half-maximal inhibitory concentration (IC50) amounted to 1.3 nM. The IC50 values of the last two compounds are within 1.5-fold of each other.

For the compound `COc1ccc(Nc2nc(C)cn([C@H](C)C3CC3)c2=O)c(C(F)(F)F)n1`, the IC50 came out at 3.8 nM. `COC[C@H](C)n1cc(Cl)nc(Nc2cc(C)c(OC)cc2C)c1=O` came in with an IC50 of 5.8 nM. Compound `CC[C@H](C1CC1)n1cc(Cl)nc(Nc2cc(C)c(C)cc2C)c1=O` yielded an IC50 of 2.4 nM. Same read-out and setting: the value for `CC[C@H](C1CC1)n1cc(Cl)nc(Nc2c(C)cc(C)cc2C)c1=O` was 0.63 nM; that for `CC[C@H](COC)n1cc(Cl)nc(Nc2cc(C)c(OC)cc2C)c1=O` was 0.59 nM; that for `COc1cc(Br)c2c(c1)CCN2c1nc(Cl)cn([C@H](C)C2CC2)c1=O` was 0.94 nM.

Regarding `COCC(COC)n1cc(Cl)nc(Nc2cc(C)c(OC)cc2C)c1=O`, the IC50 came to 2.1 nM. This IC50 is about 2.2-fold higher than that of the compound before.

`Cc1cc(C)c(Nc2nc(Cl)cn([C@H](C)C3CC3)c2=O)c(C)c1` came in with an IC50 of 1.7 nM. This IC50 and that of the compound before are within 1.5-fold of each other.

With `CC[C@H](C1CC1)n1cc(Cl)nc(Nc2ccc(Cl)cc2)c1=O`, the IC50 was found to be 180 nM. Still for that read-out and setting: the result for `C[C@H](C1CC1)n1cc(Cl)nc(Nc2c(Cl)cc(C#N)cc2Cl)c1=O` reads 2.4 nM; that for `C#Cc1cn([C@H](C)C2CC2)c(=O)c(Nc2ccc(OC)nc2C(F)(F)F)n1`, 5.6 nM. On to `COC[C@@H](C)n1cc(Cl)nc(Nc2cc(C)c(OC)cc2C)c1=O`, for which the IC50 worked out at 1.7 nM. In turn, `CCOc1cc(C)c(Nc2nc(Cl)cn([C@@H](COC)C3CC3)c2=O)cc1C` gave an IC50 of 1.5 nM. Turning to `COc1cc(C)c(Nc2nc(Cl)cn([C@H](C)C3CC3)c2=O)cc1C`, the IC50 turned out to be 0.42 nM. `COCC(COC)n1cc(Cl)nc(Nc2c(C)cc(C)cc2C)c1=O` registered a concentration for half-maximal inhibition (IC50) of 16 nM.

Consider `COc1cc(Cl)c2c(c1)CCN2c1nc(Cl)cn([C@H](C)C2CC2)c1=O`, for which the concentration for half-maximal inhibition (IC50) was 0.62 nM. On the same count and under the same terms, the result for `Cc1cc(C)c(Nc2nc(Cl)cn([C@@H](CO)C3CC3)c2=O)c(C)c1` reads 35 nM; that for `C=Cc1cn([C@H](C)C2CC2)c(=O)c(Nc2ccc(OC)nc2C(F)(F)F)n1`, 1200 nM. On to `CC[C@H](COC)n1cc(Cl)nc(Nc2c(C)cc(C)cc2C)c1=O`, for which the IC50 was 1.4 nM. For the compound `CCN(c1c(Cl)cc(OC)cc1Cl)c1nccn([C@H](C)C2CC2)c1=O`, the IC50 turned out to be 34 nM. This IC50 is about 24-fold higher than that of the compound before. As for `COC[C@@H](C1CC1)n1cc(Cl)nc(Nc2cc(C)c(O)cc2C)c1=O`, the concentration for half-maximal inhibition (IC50) amounted to 280 nM. As to `C[C@@H](C1CC1)n1cc(Cl)nc(Nc2c(Cl)cc(C#N)cc2Cl)c1=O`, the IC50 came out at 6.3 nM. Against the preceding compound, the IC50 is about 44-fold lower.

On to `CCC(CC)n1cc(Cl)nc(Nc2cc(C)c(OC)cc2C)c1=O`, for which the 50% inhibitory concentration (IC50) was 0.8 nM.

In the case of `CC[C@H](C1CC1)n1cc(Cl)nc(Nc2c(C)cccc2Cl)c1=O`, the IC50 is 9.3 nM. The compound `COc1ccc(Nc2nccn([C@H](C)C3CC3)c2=O)c(C(F)(F)F)n1` had an IC50 of 150 nM. This IC50 lies about 16-fold higher than the previous one.

Regarding `COC[C@H](C1CC1)n1cc(Cl)nc(Nc2cc(C)c(OC)cc2C)c1=O`, the IC50 came out at 0.29 nM. `CC[C@H](C1CC1)n1cc(Cl)nc(N(CC)c2cc(C)c(C)cc2C)c1=O` returned an IC50 of 1.5 nM. `CC[C@H](C1CC1)n1cc(Cl)nc(Nc2c(Cl)cc(C#N)cc2Cl)c1=O` showed an IC50 of 1.2 nM. `CCCC(CCC)n1cc(Cl)nc(Nc2c(C)cc(C)cc2C)c1=O` yielded an IC50 of 2.4 nM.

Target in another test: not listed separately
Nature of the test: Displacement of [125I]sauvagine from CRF2 receptor in pig choroid plexus homogenate by gamma counting. It counts as tissue-based, Sus scrofa. An outline of the steps:
as §1
In general terms: Displacement assays read how much labelled ligand stays bound in the presence of the test substance.
For `COC[C@H](C1CC1)n1cc(Cl)nc(Nc2cc(C)c(OC)cc2C)c1=O`, the IC50 is more than 10000 nM.
